pIC50: −log10 of the molar value. Values after ≈ are worked out from the molar mass of the structure shown. Active and inactive are the calls of the source. The rule behind the calls is not given here.

In series [1] the test system is Candida albicans. Nature of the series: Antifungal activity against Candida albicans MY 1055 infected in DBA/2 mouse assessed as reduction in kidney fungal burden administered as iv tid after 24 hrs. The class given is functional. As to conditions: MY 1055, Kidney. The essentials: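 Abbreviated 24 h version of the disseminated C. albicans kidney-burden model in mice. Dosing intravenous, thrice daily, at total doses of 50 or 25 mg/kg/day. Kidney burden compared with controls by Excel t test (p < 0.05). ED90 expressed as mg/kg/day.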

In series [2] the test system is Candida albicans. Nature of the series: Ratio of MIC for Candida albicans 15 harboring cytochrome b G37S mutant to MIC for wild type Candida albicans. The class given is functional.
The test system of series [3] is Pichia kudriavzevii. Nature of the series: Antifungal activity against Candida krusei CLY 549 after 24 hrs by NCCLS broth microdilution method. The class given is functional. The following applies: CLY 549, 24 h.
Series [4] can be described thus: Inhibition of Saccharomyces cerevisiae MY 2141 NADH:cytochrome c oxidoreductase.
The subject of series [5] is Candida albicans. Nature of the series: Ratio of MIC for Candida albicans 7 harboring cytochrome b G37D mutant to MIC for wild type Candida albicans. The class given is functional.
A short description of series [6]: Oral bioavailability in mouse. The class given is ADME, organism-based. The following applies: in vivo.
Series [7] concerns Candida albicans. Put plainly: Ratio of MIC for Candida albicans 11 harboring cytochrome b G37C mutant to MIC for wild type Candida albicans. The class given is functional.
Series [8] in a line: Inhibition of bovine ubiquinol-cytochrome c reductase after 2 mins by stopped flow rapid scanning spectroscopy. The arrangement: species or system Bos taurus.
For series [9], the system named is Candida albicans. Nature of the series: Antifungal activity against Candida albicans SC 53124 after 24 hrs by NCCLS broth microdilution method. The class given is functional. As to conditions: SC 53124, 24 h.
Series [10] relates to Candida albicans. Nature of the series: Ratio of MIC for Candida albicans 4 harboring cytochrome b G37S mutant to MIC for wild type Candida albicans. The class given is functional.
The test system of series [11] is Candida albicans. Nature of the series: Ratio of MIC for Candida albicans 6 harboring cytochrome b G37S mutant to MIC for wild type Candida albicans. The class given is functional.
Series [12] relates to Cryptococcus neoformans. Put plainly: Antifungal activity against Cryptococcus neoformans MY 2061 infected in DBA/2 mouse assessed as reduction in spleen fungal burden at 100 mg/kg, ip bid. The class given is functional, organism-based. The arrangement: dose 100 mg/kg. The essentials:
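Mice with disseminated C. neoformans MY2061 infection (8 × 10⁵ cfu/mouse). Dosed twice daily at 100 or 50 mg/kg, oral or intraperitoneal, in 5% aqueous DMSO. Spleen burden measured as log cfu/g of spleen and compared by Excel t test (p < 0.05).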

The test system of series [13] is Candida albicans. Put plainly: Ratio of MIC for Candida albicans 14 harboring cytochrome b G37S mutant to MIC for wild type Candida albicans. The class given is functional.
A short description of series [14]: Inhibition of Saccharomyces cerevisiae MY 2141 cytochrome b-c1 complex Qn site in ubiquinol:Cytochrome c reductase.
Series [15] concerns Candida albicans. Put plainly: Antifungal activity against Candida albicans MY 1055 infected in DBA/2 mouse assessed as reduction in kidney fungal burden at 50 mg/kg, po bid administered 2 days post infection measured after 4 days relative to vehicle-treated control. The class given is functional, organism-based. The arrangement: dose 50 mg/kg. The essentials:
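DBA/2 mice infected intravenously with 5.4 × 10⁴ cfu of C. albicans MY1055. Dosed orally twice daily for 2 days in 10% aqueous DMSO at 50, 25, 12.5 and 6.25 mg/kg. Kidney Candida burden determined 4 days after infection and compared with vehicle-treated controls by Excel t test (p < 0.05). ED90 is the dose giving 90% reduction of kidney C. albicans.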

The subject of series [16] is Candida albicans. Nature of the series: Ratio of MIC for Candida albicans 5 harboring cytochrome b G37D mutant to MIC for wild type Candida albicans. The class given is functional.
Series [17] concerns Candida albicans. Nature of the series: Antifungal activity against fluconazole-resistant Candida albicans MY 2301 after 24 hrs by NCCLS broth microdilution method. As to conditions: MY 2301, 24 h. The class given is functional.
The nature of series [18]: Inhibition of Saccharomyces cerevisiae MY 2141 electron transport protein complex 2/3 using succinate as substrate assessed as decrease in oxygen consumption measured for 3 mins.
In series [19] the test system is Candida albicans. Put plainly: Antifungal activity against Candida albicans MY 1055 after 24 hrs by NCCLS broth microdilution method. As to conditions: MY 1055, 24 h. The class given is functional.
In series [20] the test system is Candida parapsilosis. Nature of the series: Antifungal activity against Candida parapsilosis ATCC 22019 after 24 hrs by NCCLS broth microdilution method. The class given is functional. The following applies: Lodderomyces parapsilosis, ATCC 22019, 24 h.

Regarding `C/C=C/[C@@H]1[C@H]2C[C@@H](C)CC[C@@H]2C(C)=C[C@H]1C(=O)c1c(O)c(-c2ccc(O)cc2)c[nH]c1=O` [ILICICOLIN H], the ED90 in series [1] amounted to 22.3 mg/kg/day. Moreover, the Ratio in series [2], in series [5], in series [7], in series [10], in [11] and in series [13] was 250 in each case. Further, the Ratio in series [16] stood at 250. Further, the MIC in series [3] was 0.01 µg/mL (≈ 0.0231 µM); in series [9], 0.01 µg/mL (≈ 0.0231 µM); in [17], 0.04 µg/mL (≈ 0.0923 µM); in series [19], 0.04 µg/mL (≈ 0.0923 µM); in series [20] it was 0.01 µg/mL (≈ 0.0231 µM). Besides, the results for the pIC50 in series [4], in [8] and in [14] were 8.64, 6.70 and 8.52, respectively. For the same molecule, in series [6], the bioavailability was 72%. Besides, the outcome in series [12] and in series [15] was Active. Further, the IC50 in series [18] came to 1 µg/mL (≈ 2.31 µM).

The values above are taken from ChEMBL document CHEMBL2177002, “Antifungal spectrum, in vivo efficacy, and structure-activity relationship of ilicicolin h” (ACS Med Chem Lett, 2012).
